MrgX1 ag: agonists of human MrgX1 receptor. Q96LB2. B-score at 10 µM. hit rate 0.44% among 310,000. MrgX1-HEK293 cells, Fluo-4 calcium fluorescence, agonist mode; stronger effect = higher value;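 active means calcium response B-score plate-corrected fluorescence ratio at least 3 library SD, with starting fluorescence B-score inside 5 SD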
Target sequence (Q96LB2 whole entry, looked up): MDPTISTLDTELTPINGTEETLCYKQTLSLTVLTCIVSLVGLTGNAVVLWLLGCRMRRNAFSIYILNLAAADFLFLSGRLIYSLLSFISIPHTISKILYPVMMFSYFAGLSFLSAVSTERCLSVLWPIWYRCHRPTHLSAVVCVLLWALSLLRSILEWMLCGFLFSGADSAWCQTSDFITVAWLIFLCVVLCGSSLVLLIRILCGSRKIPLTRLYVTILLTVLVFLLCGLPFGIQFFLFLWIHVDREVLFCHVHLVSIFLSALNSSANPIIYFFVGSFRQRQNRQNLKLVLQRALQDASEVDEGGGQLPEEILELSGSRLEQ
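System – MrgX1-expressing HEK293 cells · Incubation – cells plated overnight, dye loaded 0.5 h 37 °C, 0.5 h room temperature · Technique – kinetic Fluo-4 NW fluorescence of intracellular calcium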
MrgX1 antag: blocks BAM8-22 activation of human MrgX1 receptor; MRGX1-HEK293 calcium flux, Fluo-4, BAM8-22 antagonism; stronger effect = lower value; AID 588676; hit rate 1.3% among 310,000; Q96LB2; B-score at 10 µM;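 active means calcium-response B-score plate-corrected more than 3 library SD below zero, starting fluorescence within 5 deviations, no agonist response on first addition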;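 further: peak minus trough fluorescence over baseline after final BAM8-22 challenge near maximal dose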
RGS4 act: potentiators or activators of RGS4; hit rate 0.92% among 310,000; B-score at 10 µM; HEK293 M3R/inducible RGS4, carbachol calcium flux Fluo4; stronger effect = lower value;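 active means B-score of the integrated calcium signal more than 4 SD below the library mean, with starting fluorescence not abnormally high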;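 further: negative B-score means reduced calcium response which marks RGS4 activation or potentiation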
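Assay system: Inducible-RGS4 HEK293 cells carrying M3 receptor | Schedule: Compound preincubation 20 min at room temperature before agonist | Signal: Kinetic calcium fluorescence imaging with Fluo4-AM dye, 2 µM | Read-out basis: B score from integrated fluorescence ratio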
RGS4 block: inhibitors of human RGS4; B-score at 10 µM; AID 463165; HEK293 M3R/RGS4 inducible, Fluo-4 calcium flux; stronger effect = higher value; triggered by carbachol at its EC20; P49798; hit rate 0.45% among 310,000;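 active means B-score, a plate-corrected calcium signal, over three deviations above library mean, with baseline fluorescence within five deviations of library mean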;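 further: RGS4 expression induced by doxycycline in cells with stable M3 receptor; B-score is computed from the integrated fluorescence ratio over baseline after carbachol; higher B-score means a larger calcium signal and so more RGS4 inhibition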
Target sequence (P49798 whole entry, looked up): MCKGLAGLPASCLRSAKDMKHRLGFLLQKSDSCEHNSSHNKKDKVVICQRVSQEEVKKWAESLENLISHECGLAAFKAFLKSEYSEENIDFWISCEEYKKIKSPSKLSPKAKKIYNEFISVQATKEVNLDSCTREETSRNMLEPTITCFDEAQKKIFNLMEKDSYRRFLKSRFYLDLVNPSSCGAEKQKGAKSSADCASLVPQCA
MrgX1 allo act: human MrgX1 positive allosteric modulation, primary screen | B-score at 10 µM | MrgX1-HEK293, Fluo-4 calcium flux, FDSS; stronger effect = higher value | AID 588675 | Q96LB2 | hit rate 0.63% among 310,000;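 active means plate-corrected calcium response at least 3 library SD above typical, normal starting fluorescence, not activating the receptor alone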;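 further: compound read alongside a low EC10 to EC30 dose of BAM8-22 agonist; peak minus trough fluorescence over baseline measured at the second addition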
The depositor's hits bear a star; i = inactive; nt = no result shown. Most compounds without a hit are left out; they make up all but 3.5% or so of the library.

SMILES	MrgX1 ag	MrgX1 antag	RGS4 act	RGS4 block	MrgX1 allo act
CN(C)/N=C/C=C1\CCC/C(=C/c2cccs2)C1=O	i	i	i	i	9.4*
COc1cc(/C=C2/C(=O)ON=C2C)cc(Cl)c1O	40*	i	i	i	i
O=C(O)c1cccc(NC(=S)NC(=O)c2ccc(-c3ccc(Cl)cc3)o2)c1	i	i	i	i	i
CCN(CC)c1nc(SCCOC(=O)Nc2ccccc2)nc(N(CC)CC)n1	i	i	-8.8*	i	i
COc1cc(/C=N/NC(=O)C(=O)N2CCCC2)ccc1O	i	-6.7*	i	i	i
O=C(c1csc2c1CCCCC2)N1CCN(c2ncccn2)CC1	i	i	i	i	i
COc1ccccc1CN1CC(=O)N2CSC[C@H]2C1=O	i	i	i	i	i
O=C(O)CCCCCN1C(=O)/C(=C/c2ccncc2)SC1=S	32*	i	i	i	i
CC(=O)Oc1cccc(N2C(=O)c3cccc4c([N+](=O)[O-])ccc(c34)C2=O)c1	i	-8.4*	i	i	i
Cc1cc2nc(/N=C(\N)NC(=O)N3c4ccccc4Sc4ccccc43)nc(C)c2cc1C	i	i	nt	nt	i
COc1ccc2noc3c2c1C(=O)c1ccccc1-3	i	i	-7.2*	i	i
CC(=O)NNC(=O)c1sc(=S)n2c1[nH]c(=O)c1sccc12	i	i	i	i	i
CCOC(=O)c1c(-c2ccc(OC)cc2)oc2cc(Br)c(O)cc12	i	i	i	i	i
Cc1nc2ccccn2c1C(=O)N=Nc1c(O)n(CCC(C)C)c2ccccc12	i	i	-7.3*	i	i
CCS(=O)(=O)C1=NN2C(=N)/C(=C\c3ccc(OC(=O)c4ccco4)cc3)C(=O)N=C2S1	i	i	i	i	8.6*
Cc1cccc(C)c1NC(=O)c1sccc1SCc1cccc(C(F)(F)F)c1	i	-5*	i	i	i
Cc1cc(C)n2c(SCC(=O)Nc3ccc(F)cc3F)nnc2n1	i	i	i	i	i
O=[N+]([O-])c1cnc(Sc2ccncn2)s1	i	i	-9.8*	i	i
Cc1ccc(C(=O)c2cc([N+](=O)[O-])ccc2N2CCCCC2)cc1C	i	i	-7.6*	i	i
COC(=O)c1cc(S(=O)(=O)N2CCOCC2)c(Cl)cc1N1CCOCC1	i	i	i	i	i
COC(=O)C1CC(=O)c2sccc2C1 (centres undefined)	i	i	i	i	i
CC1(C)N=C(SCC(=O)Nc2ccc(Cl)cc2)C(c2ccccc2)=N1	i	i	i	i	i
CCOc1ccccc1N(CC(=O)N1CCC(C)CC1)S(=O)(=O)c1ccc(C)cc1	i	i	i	i	i
O=C(NCC1CCCO1)c1cc2c([nH]c3ccccc32)c(-c2cccc(Cl)c2)n1 (centres undefined)	i	i	-9.2*	i	i
O=[N+]([O-])c1ccc(CSc2nnc(SCc3ccccc3)s2)cc1	i	i	-8.3*	i	i
SMILES	MrgX1 ag	MrgX1 antag	RGS4 act	RGS4 block	MrgX1 allo act
CC(=O)N/C(=C/c1ccc2c(c1)OCO2)C(=O)NCc1ccccc1	i	i	i	i	i
COC(=O)C1CCN(C(=O)Cn2nnc(-c3cccc(F)c3)n2)CC1	i	i	i	i	i
CCC(C)NC(=O)c1cc(Sc2nnc(C)s2)nc2ccccc12 (centres undefined)	i	i	i	i	i
Cc1ccc(NC(=O)c2cccs2)cc1NC(=O)c1cccnc1	i	i	i	i	i
CC(=O)COc1cc(C)cc2oc(=O)cc(-c3ccccc3)c12	i	i	i	i	i
CSc1ccccc1C(=O)NCCCn1ccnc1	i	i	i	i	i
O=C(c1cc(-c2ccccc2Cl)nc2ccccc12)N1CCN(c2ccccc2O)CC1	i	i	-7.6*	i	i
O=[N+]([O-])c1cccc(C(=NCc2ccccc2)NO)c1	i	i	i	i	i
CCn1cc(Cl)c(C(=O)N2N=C(c3ccc4ccccc4c3)CC2c2ccccc2O)n1 (centres undefined)	i	i	i	i	i
CC1C(=NO)C(C)C(c2ccc(N(C)C)cc2)NC1c1ccc(N(C)C)cc1 (centres undefined)	i	i	i	i	14*
O=C(NCc1ccccc1Cl)C1CCN(C(=O)c2ccco2)CC1	i	i	i	i	i
O=C(CCC(=O)N1CCN(c2ccccn2)CC1)Nc1nnc(C(F)(F)F)s1	i	i	i	i	i
FC(F)(F)c1cccc(OCC2CNC(=S)O2)c1 (centres undefined)	i	i	i	i	i
CC1=NN(/C(=N\c2nnc(C)s2)Nc2ccc(C)cc2)[C@H](c2ccc(C)cc2)S1	30*	i	i	i	i
O=C1CC2(CCN(C(=O)c3cccc(F)c3)CC2)Oc2ccccc21	i	i	i	i	i
COCCCN(CC(=O)Nc1ccc(N2CCOCC2)cc1)S(=O)(=O)c1ccc(Cl)cc1	i	i	i	i	i
CCn1c2nc(SCCN3CCOCC3)nnc2c2cc(C)cc(C)c21	i	i	i	i	i
O=C(NCC(O)c1ccccc1)c1ccc(Cl)c(S(=O)(=O)N2CCCC2)c1 (centres undefined)	i	i	i	i	i
O=C(Oc1ccc(/C=N/O)cc1)c1ccccc1Cl	i	i	i	i	16*
COc1ccc2c(c1)OC(c1ccccc1)(C(F)(F)F)NC2=O (centres undefined)	i	i	i	i	i
CCc1cc(C(=O)N(CC(C)C)c2c(N)n(Cc3ccccc3)c(=O)[nH]c2=O)sc1C	i	i	i	i	i
O=[N+]([O-])c1ccc(N2CCN(S(=O)(=O)c3ccc(Cl)c(Cl)c3)CC2)cc1NCCN1CCOCC1	i	i	i	i	i
Cc1ccc(C2(c3ccc(C)cc3)CC2C(=O)Nc2ccc([N+](=O)[O-])cc2O)cc1 (centres undefined)	i	-4.5*	i	i	i
COc1ccc(Cl)cc1C(=O)NNC(=S)NC(=O)c1cc(-c2ccccc2)nc2ccccc12	i	-6.5*	-9.8*	i	i
CCc1ccccc1NC(=O)Nc1cc(F)ccc1F	i	i	i	i	i
Clc1ccc(OCc2nnc(SCc3nnc(-c4ccccc4)o3)o2)c(Cl)c1	i	i	-9.7*	i	i

High-throughput results from PubChem.
